Source: PubChem BioAssay (several laboratories)
Sampled rows, rich in hits. Any-hit rate of the full collection: about 2%.
TROY NFkB inh = inhibitors of TROY-driven NF-kB signaling, primary screen, Q293 LMP1-TROYcd cells, NF-kB luciferase, uHTS; Q293 LMP1-TROYcd NF-kB luciferase reporter, 4 h; AID 1347056, 2019; 360,000 tested, 0.98% active; inhibition, % at 10 µM;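 active = compounds whose plate-normalised and pattern-corrected inhibition of the luciferase reporter signal at the single screening dose is 50% or more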
LGR2 antag = inhibitors of bursicon-induced LGR2 CRE-luciferase signal, primary screen, cell-based, HEK293, CRE-luciferase reporter, bursicon stimulation. 380,000 tested, 0.35% active. bursicon-stimulated, 4 h. AID 720647, 2013. Drosophila bursicon receptor LGR2 (rickets). inhibition, % at 9.99 µM;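 active = drop in luminescence signal, shown as inhibition above about 50% in the replicate tests, limit read from the data, passing the limit was not always enough; inconclusive = probably only some replicates passing the limit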;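 note: agonist challenge used bursicon conditioned medium at about half maximal strength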
CaV13 FRET inh = Primary screen for inhibitors of IQ motif and Ca2+-dependent inactivation inhibitor domain binding in CACNA1D, Förster resonance energy transfer in living cells, …. AID 743397. inhibition, % at 12.3 µM. 340,000 tested, 0.098% active. HEK cells, CFP/YFP FRET ICDI-IQ, plate reader, 10 min; percent FRET-ratio fall versus neutral wells;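 active = mean replicate inhibition of at least 30% and at least 1% of replicates passing that level; inconclusive = only one of the two criteria is met; inactive = neither criterion is met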;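 note: 0% = median of the neutral control wells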
Xi reactivation = activators of inactive X chromosome reactivation, primary screen, imaging, XiGFP fibroblasts, GFP high-content imaging, set 2 | XiGFP mouse fibroblasts, % GFP-positive cells imaging, 3 d; cells co-treated with 5-aza-dC sensitizer; scaled so ellipticine positive control = 100% | activation, % at 7.58 µM | 360,000 tested, 0.055% active | AID 743238, 2013;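 active = mean normalized replicate activation at least 10% and every replicate at or above 10%; inconclusive = only one of the two criteria met; inactive = mean below 10% and not all replicates reach 10%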;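 note: 0% = median of on-plate neutral control wells and 100% = ellipticine 6 µM median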
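assay system = SV40-immortalized XiGFP fibroblast cells, line 68-5-11 | buffer or medium = DMEM plus 5-aza-dC sensitizer | doses = single-point pinned compound dosing | times = 3-day compound exposure, then 15 min fixation at room temperature | benchmarks = positive control ellipticine, 6 µM final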
TWEAK-Fn14 inh = inhibitors of TWEAK-Fn14 signaling, primary screen, luciferase reporter cells, uHTS. TWEAK-stimulated Fn14 reporter cells, luciferase luminescence, 8 h. inhibition, % at 10 µM. 360,000 tested, 2% active; in the data active = inhibition above about 50%
Numbers without * were called inactive; u = inconclusive; x = no result shown.

SMILES | TROY NFkB inh | LGR2 antag | CaV13 FRET inh | Xi reactivation | TWEAK-Fn14 inh
O=c1c2c(nc3cc(-c4ccc(Cl)cc4)[nH]n13)CCS2 | -17 | -21 | -5 | 0 | 73*
O=C(CCN1C(=O)/C(=C/c2ccccc2Cl)SC1=S)Nc1ccccn1 | -19 | 4 | -7 | 0 | -6
CC(C)(C)C(=O)NC(=S)NNC(=O)c1sc2ccccc2c1Cl | 86* | x | x | x | 100*
COc1cccc2cc(S(=O)(=O)c3ccccc3)c(=Nc3ccc4c(c3)OCCO4)oc12 | 17 | 0 | -5 | 0 | 78*
C[C@H](CO)N1C[C@H](C)[C@H](CN(C)C(=O)Nc2ccc3c(c2)OCO3)Oc2ncc(-c3cncnc3)cc2C1=O | x | 6 | x | 1 | x
CCCNS(=O)(=O)c1ccc(NC(=O)Cc2cccs2)cc1 | 3 | x | 0 | x | -1
CCCN1CCC(=O)N([C@H](CSc2ccc(C)cc2)c2ccccc2)CC1 | 50* | x | -9 | 0 | 37
COc1ccc(Nc2cccccc2=O)cc1 | -44 | x | -5 | x | -9
Cn1c(=O)c2[nH]c(CCCCCCCCc3nc4ccccc4[nH]3)nc2n(C)c1=O | 41 | 22 | -6 | 0 | 70*
COc1ccc(/C=N\NC(=O)c2ccc(Cn3cc(Br)c([N+](=O)[O-])n3)o2)c(OC)c1C | 5 | x | -4 | 0 | 63*
CN(C)c1ccc(/C=C/C(=O)c2ccccc2O)cc1 | 50* | -2 | -24 | 1 | 58*
O=C(NCC[C@@H]1CC[C@@H](NS(=O)(=O)Cc2ccccc2)[C@@H](CO)O1)C1CCC1 | x | 0 | x | 0 | x
CCOc1c(Br)cc(CNc2ccc3c(c2)OCCO3)cc1OC | 59* | x | x | x | 85*
CCOc1ccc(-c2nnc(-c3ccc(OC)cc3)o2)cc1 | -67 | x | -2 | x | -33
CC(C)(C)n1ncc2c(=O)n(CC(=O)c3ccccc3)cnc21 | x | x | x | x | -6
CCCc1cc(=O)[nH]c(SCC(=O)N2N=C(c3ccc(Cl)cc3)CC2c2ccco2)n1 (configuration not stated) | 29 | -26 | -5 | 0 | 69*
Cc1cccc(-c2ccc([C@H]3[C@@H](CO)N4CCCCN(S(=O)(=O)c5cccs5)C[C@@H]34)cc2)c1 | x | 25 | x | 0 | x
COc1cc(CNc2ccc3c(c2)OCCO3)ccc1OCC(N)=O | 28 | 1 | -5 | 0 | 34
COc1cccc(OC)c1OC(=O)C1CC(=O)N(c2ccc3c(c2)OCCO3)C1 (configuration not stated) | 16 | -15 | -2 | 0 | 68*
Cc1ccc2occ(/C=N/NC(=O)c3ccccc3O)c(=O)c2c1 | 20 | 2 | -2 | 0 | 58*
COc1ccc(NC(C)=O)cc1NC(C)C(=O)Nc1cccc2ccccc12 (configuration not stated) | 57* | -1 | -5 | x | 37
CN1C(=O)c2cc(NC(=O)Cc3ccccc3)ccc2OC[C@@H]2O[C@@H](CC(=O)O)CC[C@@H]21 | x | 11 | x | 0 | x
C[C@H](CO)N1C[C@H](C)[C@@H](CN(C)C(=O)Nc2ccc(F)cc2)Oc2c(NS(=O)(=O)c3cn(C)cn3)cccc2C1=O | x | 8 | x | 0 | x
CC(=O)/C(C#N)=C1\NC(=O)C(Cc2ccccc2)S1 (configuration not stated) | 3 | 9 | x | x | 64*
C[C@@H]1CCCCO[C@H](CN(C)C(=O)Nc2ccc(F)cc2)[C@@H](C)CN([C@H](C)CO)C(=O)c2cc(NC(=O)CCC(F)(F)F)ccc2O1 | x | 0 | x | 0 | x
SMILES | TROY NFkB inh | LGR2 antag | CaV13 FRET inh | Xi reactivation | TWEAK-Fn14 inh
COc1ccccc1OC(=O)c1cc2ccccc2oc1=O | -27 | -6 | -6 | 0 | -8
COc1cc(/C=N/Nc2ccc(S(N)(=O)=O)cc2[N+](=O)[O-])cc(OC)c1O | 59* | -1 | -18 | 1 | -50
CO[C@@H]1CN(C)C(=O)c2ccc(NC(C)=O)cc2OC[C@@H](C)N(C(=O)C2CCC2)C[C@@H]1C | x | 0 | x | 0 | x
CN(C[C@@H]1[C@H](c2ccccc2)[C@@H](CO)N1C(=O)C1CC1)C(=O)c1ccccn1 | x | 7 | x | 0 | x
COc1ccc(C2(C#N)CCC(=O)N2c2ccccc2)cc1 (configuration not stated) | 52* | x | -18 | 0 | -17
CC(=O)Oc1cccc(N2C(=O)c3cccc4c([N+](=O)[O-])ccc(c34)C2=O)c1 | 27 | 20 | -5 | 13* | -91
c1ccc2c(-c3cncc4ccccc34)cncc2c1 | 34 | 14 | -4 | 0 | 54*
CCN1[C@H](C(=O)OC)[C@@H](CO)[C@@H]2Cn3c(ccc(-c4cccc(OC)c4)c3=O)[C@@H]21 | x | 1 | x | 0 | x
CCN(CC)CCNC(=O)c1sc2nc(-c3ccccc3)cn2c1C | -43 | -6 | 48* | 0 | 4
CC(=O)Nc1ccc(NC2=C/C(=N/S(=O)(=O)c3cccs3)c3ccccc3C2=O)cc1 | 67* | 98* | -7 | 0 | 99*
Clc1ccc(-c2cn3cc(Br)ccc3n2)cc1Cl | 28 | x | -14 | 0 | 58*
COc1ccc(CCNC(=O)CNS(=O)(=O)c2ccc(Cl)cc2)cc1 | -8 | 1 | -3 | 0 | -11
CC(C)(C)Nc1ncnc2c1cnn2-c1ccccc1 | 51* | -4 | -8 | 0 | 40
S=C(NCc1ccccc1)Nc1cccc2cnccc12 | 42 | 12 | -7 | 0 | 77*
CN(C)C(=O)C[C@@H]1CC[C@@H]2[C@H](COc3ccc(NC(=O)C4CCC4)cc3C(=O)N2C)O1 | x | -1 | x | 0 | x
Cc1ccccc1NC(=O)N1CCCC(c2nc(-c3ccc(C(C)C)cc3)no2)C1 (configuration not stated) | 74* | x | -8 | x | 55*
CC(C)Oc1ccccc1/C=N/Nc1ccccc1[N+](=O)[O-] | 82* | -8 | -6 | 0 | 7
CC(C)C(=O)Nc1ccc2c(c1)C(=O)N(C)[C@@H]1CC[C@H](CC(=O)NCc3ccccc3)O[C@H]1CO2 | x | 0 | x | 0 | x
N#C[C@@H]1[C@@H](c2ccc(C3=CCCCC3)cc2)[C@@H](CO)N1C(=O)NC1CCCCC1 | x | 14 | x | 0 | x
COc1ccc2c3c([nH]c2c1)[C@@H](CO)N(Cc1nccs1)CC31CCN(Cc2cncnc2)CC1 | x | 0 | x | 0 | x
COc1ccc2c3c([nH]c2c1)[C@@H](CO)N(C(=O)NC(C)C)CC31CN(C(=O)NC2CCCC2)C1 | x | x | x | 0 | x
O=C(NCc1ccccc1)c1cc(C2CCCN(C(=O)C3CC3)C2)on1 (configuration not stated) | -25 | -14 | -4 | 0 | -11
